# From PubChem
# Sampled rows, rich in hits. Any-hit rate of the full collection: about 2.6%.
# OXTR agonist = activates the human oxytocin receptor | CHO-OTR cells, Fluo-8 calcium fluorescence; normalized: DMSO 0%, oxytocin 100% | hit rate 0.32% among 320,000 | activation, % at 3 µM | AID 2435;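 active means activation above the mean of all tested compounds plus 3 SD, cutoff set per screening run, cut at about 20% in these data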;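 further: peak over basal fluorescence ratio from a 100 s FLIPR kinetic read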
# Target sequence (P30559 whole entry, looked up): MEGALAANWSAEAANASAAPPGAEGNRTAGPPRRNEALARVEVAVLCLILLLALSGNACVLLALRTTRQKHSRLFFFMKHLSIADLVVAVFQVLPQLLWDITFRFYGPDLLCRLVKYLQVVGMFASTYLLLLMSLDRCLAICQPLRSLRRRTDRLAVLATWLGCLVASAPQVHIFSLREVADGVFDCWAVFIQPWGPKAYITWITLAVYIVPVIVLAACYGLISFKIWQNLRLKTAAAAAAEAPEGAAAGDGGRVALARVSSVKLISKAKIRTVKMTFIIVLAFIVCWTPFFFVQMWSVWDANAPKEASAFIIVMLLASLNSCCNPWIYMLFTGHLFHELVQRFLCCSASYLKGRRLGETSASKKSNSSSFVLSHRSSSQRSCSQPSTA
# V1aR counter = V1a receptor agonism, counter-screen for OXTR agonists. P37288. CHO-V1R cells, Fluo-8 calcium fluorescence, agonist mode; 0% DMSO, 100% 3 nM vasopressin. activation, % at 3 µM. hit rate 0.25% among 320,000;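 active means activation above the mean activation of all tested compounds plus 3 SD, per screening run, cut at about 20% in these data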;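 further: signal is peak over basal fluorescence ratio across a 100 second FLIPR read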
# OX1R antag-1 = OX1R (human) antagonism; O43613; OX1R-expressing cells, FRET antagonist read-out; inhibition, % at 6.6 µM; hit rate 1.8% among 330,000; in the data active means inhibition mostly above about 38%, no sharp cut-off; inactive means mostly below about 40%;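 further: 0% = agonist challenge alone and 100% = reference antagonist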
# CHO parental Ca = signal in parental CHO cells, OX1R antagonist counter-screen | parental CHO-K1, ATP-induced calcium, Fluo-8 fluorescence | hit rate 0.63% among 330,000 | AID 463079 | inhibition, % at 5.6 µM;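 active means inhibition above that plate's mean sample inhibition plus 3 SD, cut at about 26% in these data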;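 further: 0% = ATP-challenged DMSO wells and 100% = DMSO wells without ATP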
#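 Assay system – parental CHO cells · Reagent – ATP stimulus · Detection – intracellular calcium via Fluo-8 no-wash fluorescent dye · Evaluation – percent inhibition of ATP-evoked calcium rise, normalized to controls · Controls – ATP wells versus no-ATP DMSO wells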
# OXTR potentiate = potentiators of human oxytocin receptor; hit rate 0.061% among 320,000; P30559; CHO-OTR cells, Fluo-8 calcium fluorescence, potentiator mode; 0% = oxytocin EC15, 100% = EC100; activation, % at 3 µM; AID 2445;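 active means activation above that plate's cutoff, the mean activation of tested compounds plus 3 SD, cut at about 6.6% in these data, passing the limit was not always enough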;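 further: 100% uses oxytocin at 75 nM as the full agonist control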
#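 Replication – single well per compound, singlicate · Assay system – CHO cell line stably expressing human OTR · Timing – 6 min pre-incubation, 100 s read · Measure – normalized max/min fluorescence ratio, % activation · Doses – 3.0 µM, one dose · Detection – Fluo-8 calcium dye fluorescence · Probe or stimulus – oxytocin near EC15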
# OX1R antag-2 = antagonists of human orexin 1 receptor | CHO/OX1R cells, Fluo-8 calcium fluorescence, orexin A | inhibition, % at 5 µM | hit rate 0.43% among 330,000 | AID 434989;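 active means inhibition above its plate's threshold, mean inhibition of all tested compounds on the plate plus 3 SD, cut at about 37% in these data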;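 further: 0% = orexin A challenge wells and 100% = SB-334867-A antagonist wells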
# OX1R HTRF confirm = confirmation of human orexin 1 receptor antagonists, HTRF format | OX1R-expressing cells, HTRF antagonist assay | shares compounds with OX1R antag-1 | hit rate 49% among 1,800 | inhibition, % at 6.6 µM; in the data active means inhibition above about 55%;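 further: CHO cells expressing OX1R stimulated with orexin A at about EC80; 0% = agonist challenge alone and 100% = reference antagonist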
# CHO-K1 HTRF = counter-screen: parental CHO-K1 HTRF response; shares compounds with OX1R antag-1; parental CHO-K1 cells, HTRF counterscreen; inhibition, % at 6.6 µM; hit rate 48% among 1,800; in the data active means inhibition above about 17%;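 further: 0% = agonist challenge with vehicle and 100% = vehicle alone without agonist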
# * marks the source's active call; other numbers are inactive results; . = not tested or not shown.
SMILES,OXTR agonist,V1aR counter,OX1R antag-1,CHO parental Ca,OXTR potentiate,OX1R antag-2,OX1R HTRF confirm,CHO-K1 HTRF
CC(NS(=O)(=O)c1ccc([N+](=O)[O-])cc1)C(=O)NN (stereo not given),0.6,0.5,84.8*,-6.5,-9.9,-14.4,28.3,48.2*
O=C1C(NS(=O)(=O)c2cccs2)=C(N2CCOCC2)C(=O)c2ccccc21,-0.4,-1.5,86.4*,0.5,0.0,5.6,95.3*,63.1*
O=C(Nc1cccc(-c2nc3ccccc3s2)c1)c1cccs1,-0.3,-0.1,81.1*,-17.3,-12.9,6.9,78.3*,6.0
O=C(NCC1CCCO1)c1ccc2c(c1)S(=O)(=O)c1ccccc1C2=O (stereo not given),0.8,0.1,80.6*,-19.6,-6.9,-14.0,61.4*,62.5*
O=C(Nc1ccccc1)[C@@H]1CC=C[C@@H]2CCN(Cc3ccccc3)C(=O)[C@@H]21,2.1,-0.4,82.8*,-14.2,2.2,28.2,86.3*,3.9
Cc1c(NC(=O)C(C)OC(=O)c2ccc([N+](=O)[O-])s2)c(=O)n(-c2ccccc2)n1C (stereo not given),0.0,-0.2,118.0*,3.1,-1.2,-10.7,70.7*,80.7*
CCOc1ccc(CC(=O)Nc2sc(Cc3ccccc3)cc2C(N)=O)cc1OCC,0.2,-0.2,78.8*,-17.3,-4.7,14.2,87.6*,1.9
COc1ccc(C)cc1NCc1cc(=O)oc2cc(-c3ccccc3)c(O)cc12,-0.8,-1.1,13.4,-11.7,-2.2,-2.9,.,.
CC(C)C(C(=O)OCC(=O)c1ccccc1)N1C(=O)C2C3C=CC(C3)C2C1=O (stereo not given),0.4,-0.1,16.8,-2.8,-12.1,-11.4,.,.
O=C(Nc1cc(F)cc(F)c1)c1ccc(NCCCN2CCCCCC2)c([N+](=O)[O-])c1,-1.1,-0.4,85.6*,-6.9,-8.6,-17.4,43.4,39.4*
COC(CNC(=O)c1ccc2nc(-c3cccs3)c(-c3cccs3)nc2c1)OC,-2.3,1.7,84.3*,-17.7,-5.3,0.7,42.0,6.5
N#C/C(=N\Nc1ccc(S(=O)(=O)N2CCc3ccccc32)cc1)C(N)=S,3.7,6.3,106.0*,6.9,-23.6,-3.9,40.9,20.9*
CN(C)CCCNc1ccc(-c2nn(C)c(=O)c3ccccc23)cc1[N+](=O)[O-],0.8,0.2,118.1*,-8.9,1.5,-12.3,30.5,40.3*
COc1ccccc1OCC(=O)NNC(=O)Nc1ccc(Cl)cc1,1.8,0.4,16.3,-4.7,-9.6,-41.5,.,.
CCOc1ccccc1NC(=O)c1nc(S(=O)(=O)Cc2ccccc2)ncc1Cl,0.0,2.8,12.2,2.3,-0.9,9.7,.,.
Cc1cc(C)n2cc(CSc3nc4cc(Cl)ccc4o3)nc2n1,-1.9,-1.3,37.1,-20.2,-7.0,-28.8,.,.
O=C(CSc1ccc([N+](=O)[O-])cn1)Nc1ccc2[nH]c(=O)[nH]c2c1,1.2,1.0,93.0*,-2.5,-6.7,5.0,27.5,24.3*
COc1ccc(NC(=O)c2cc(-c3ccccc3)on2)cc1OC,0.6,3.3,13.6,-10.8,-6.9,-8.8,.,.
CCn1c(C)[n+](CCOC(C)=O)c2cc(Cl)c(Cl)cc21,0.6,0.5,87.6*,3.5,0.9,-8.6,24.4,4.8
CSc1ncccc1C(=O)OCC(=O)NCCc1ccccc1,0.3,0.7,3.8,-1.3,2.5,-14.8,.,.
CC1(C)CC(NS(=O)(=O)c2ccc(F)cc2)CC(C)(C)N1,-0.8,0.1,86.2*,-8.2,1.3,-1.6,20.1,-2.5
CCOc1ccc(OCCC(=O)OC(C)C(=O)Nc2ccc(C(C)=O)cc2)cc1 (stereo not given),5.8,7.9,3.9,-7.8,-7.6,-24.9,.,.
CCCc1ccc2oc(C(=O)N3CCNC(=O)C3CC(=O)OC)c(C)c2c1 (stereo not given),-0.3,0.6,7.3,-8.0,-8.2,-5.0,.,.
